Results on ten compounds are retold here after ChEMBL document CHEMBL1125717, “Synthesis and biological evaluation of cyclopropyl analogues of 2-amino-5-phosphonopentanoic acid” (J Med Chem, 1991).

Test [1] can be described thus: Compound was tested in vitro for Non N-methyl-D-aspartate glutamate receptor binding using [3H]- -Kainate. Further details: species or system Rattus norvegicus. In short, it runs like this: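 Rat forebrain synaptic membranes (male Sprague–Dawley, 30–45 days old) were treated with 0.04% Triton X-100 for 30 min at 37 °C and washed in 50 mM Tris/acetate pH 7.4. Incubation used 0.5 nM [3H]kainate and graded compound concentrations, with 0.25–0.35 mg/mL membrane, for 60 min at 4 °C. Bound ligand was separated by centrifugation; 0.1 mM kainate defined nonspecific binding. IC50 was derived by logit–log and Ki by Cheng–Prusoff, from ≥3 triplicate experiments.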

The target of test [2] is Glutamate NMDA receptor. Kind of test: Compound was tested in vitro for N-methyl-D-aspartate glutamate receptor binding using [3H]L-glutamate. It counts as protein-complex assay. The method, boiled down:
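Rat forebrain synaptic plasma membranes (male Sprague–Dawley, 30–45 days old) were pretreated with 0.04% Triton X-100 for 30 min at 37 °C and washed four times in 50 mM Tris/acetate, pH 7.4. Incubation: 10 nM [3H]-L-glutamate, membranes at 0.25–0.35 mg/mL final, 10 min at 4 °C, then filtration through PEI-treated filters. Nonspecific binding: 0.1 mM L-glutamate. IC50 by logit–log; Ki by Cheng–Prusoff. Mean ± SEM, ≥3 experiments in triplicate.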

A short description of test [3]: Compound was tested in vitro for Non N-methyl-D-aspartate glutamate receptor binding using [3H]kainate. Further details: species or system Rattus norvegicus. In short, it runs like this: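 Triton X-100-treated (0.04%, 30 min, 37 °C), washed rat forebrain synaptic membranes (male Sprague–Dawley, 30–45 days), 0.25–0.35 mg/mL final in 50 mM Tris/acetate, pH 7.4. Incubated with 0.5 nM [3H]kainate for 60 min at 4 °C; bound ligand separated by centrifugation. Nonspecific binding: 0.1 mM kainate. IC50 by logit–log; Ki by Cheng–Prusoff. Mean ± SEM, ≥3 experiments in triplicate.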

The target of test [4] is Glutamate NMDA receptor. The experiment in a line: Compound was tested in vitro for its inhibitory activity against N-methyl-D-aspartate glutamate receptor using [3H]MK-801. The class given is protein-complex assay. In short, it runs like this: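 Functional modulation assay on washed rat synaptic membranes pretreated with 0.04% v/v Triton X-100. Incubated 30 min at 25 °C with 5.0 nM [3H]MK-801, 10.0 nM L-glutamate and graded compound concentrations in 50 mM Tris/acetate, pH 7.4. Filter-bound radioactivity counted by scintillation. Nonspecific binding: 60 μM MK-801. IC50 from logit–log transformation. Mean ± SEM, ≥3 experiments in triplicate.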

pIC50, pKi: −log10 of the molar value. Bounds are passed on as bounds.

As to `NC(CCCP(=O)(O)O)C(=O)O` (centres undefined), the pKi in test [1] is under 4.00; on Glutamate NMDA receptor [2], 6.38.
Consider `N[C@@]1(C(=O)O)CC1CCP(=O)(O)O` (some centres undefined), for which the negative-log Ki (pKi) in test [3] was under 4.00; on Glutamate NMDA receptor [2], 4.57. Further, the pIC50 against Glutamate NMDA receptor [4] is 4.74.
On the same counts, the results for `N[C@]1(C(=O)O)CC1CCP(=O)(O)O` (some centres undefined) are under 4.00, 4.73 and 4.82.
With `NC(C(=O)O)C1CC1CCP(=O)(O)O` (centres undefined), the pKi in test [3] was under 4.00; on Glutamate NMDA receptor [2], under 4.30.
As to `N[C@H](C[C@@H]1CC1P(=O)(O)O)C(=O)O` (some centres undefined), the pKi in test [3] is under 4.00; at Glutamate NMDA receptor [2], 5.80. Further, at Glutamate NMDA receptor [4], the pIC50 was 5.57.
The compound `NC(C(=O)O)C1CC1CP(=O)(O)O` (stereo in doubt; 13a) gave a pIC50 at Glutamate NMDA receptor [4] of 4.65. Also, on Glutamate NMDA receptor [2], the pKi is 4.72.
In the case of `NC(C(=O)O)C1CC1CP(=O)(O)O` (stereo in doubt; 13b), the pKi in test [3] was under 4.00; on Glutamate NMDA receptor [2], 5.02. Moreover, on Glutamate NMDA receptor [4], the pIC50 is 4.88.
`NC(C(=O)O)C1CC1CCCP(=O)(O)O` (stereo in doubt; 33c): the pKi in test [3] was under 4.00; at Glutamate NMDA receptor [2], 4.90.
With `NC(C(=O)O)C1CC1CCCP(=O)(O)O` (stereo in doubt; 33d), the pKi at Glutamate NMDA receptor [2] was under 4.30.
Take `O=C(O)[C@@H]1C[C@H](CP(=O)(O)O)CCN1` [SELFOTEL]: the pKi was under 4.00 in test [3] and 6.80 at Glutamate NMDA receptor [2]. This compound also gave a pIC50 against Glutamate NMDA receptor [4] of 6.85.

One may read the pKi as the negative decadic logarithm of the Ki, by convention in mol/L. Higher therefore signals a low Ki. In general, pIC50 refers to −log10 of the IC50, conventionally taken in molar units. A high value points to a low IC50.
